HTR5A inv ctr: HTR5A inverse agonists in luminescence cell assay, primary screen, counter-screen for OPRM1-OPRD1 heterodimer inverse agonist project, full-deck HTS; inhibition, % at 9.3 µM; HTR5A cell line, inverse agonism; hit rate 0.083% among 340,000; in the data active = inhibition mostly above about 23%, no sharp cut-off; inactive = mostly below about 18%;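 note: 0% = cells with DMSO and 100% = no-cell wells with DMSO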
MOR-DOR ag: agonists of OPRM1-OPRD1 heterodimerization, primary screen, cell-based, luminescence. Mu-type opioid receptor (Homo sapiens) + Delta-type opioid receptor (Homo sapiens), …. cells. activation, % at 9.3 µM. hit rate 0.3% among 340,000. AID 504326, 2011;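 note: 0% = vehicle-treated cells and 100% = reference agonist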
Target sequence (P35372 whole entry, looked up): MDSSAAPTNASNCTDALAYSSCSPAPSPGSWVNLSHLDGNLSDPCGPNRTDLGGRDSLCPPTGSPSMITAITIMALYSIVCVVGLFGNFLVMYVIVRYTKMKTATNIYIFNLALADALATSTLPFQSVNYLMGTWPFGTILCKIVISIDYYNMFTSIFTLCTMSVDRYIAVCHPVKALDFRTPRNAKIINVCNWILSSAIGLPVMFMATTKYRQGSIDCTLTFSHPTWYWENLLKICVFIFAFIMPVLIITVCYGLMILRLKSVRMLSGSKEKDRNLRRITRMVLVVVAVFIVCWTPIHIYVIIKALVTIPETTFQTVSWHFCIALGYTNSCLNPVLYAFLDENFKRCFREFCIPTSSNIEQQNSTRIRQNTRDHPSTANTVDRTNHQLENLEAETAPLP
Target sequence (P41143 whole entry, looked up): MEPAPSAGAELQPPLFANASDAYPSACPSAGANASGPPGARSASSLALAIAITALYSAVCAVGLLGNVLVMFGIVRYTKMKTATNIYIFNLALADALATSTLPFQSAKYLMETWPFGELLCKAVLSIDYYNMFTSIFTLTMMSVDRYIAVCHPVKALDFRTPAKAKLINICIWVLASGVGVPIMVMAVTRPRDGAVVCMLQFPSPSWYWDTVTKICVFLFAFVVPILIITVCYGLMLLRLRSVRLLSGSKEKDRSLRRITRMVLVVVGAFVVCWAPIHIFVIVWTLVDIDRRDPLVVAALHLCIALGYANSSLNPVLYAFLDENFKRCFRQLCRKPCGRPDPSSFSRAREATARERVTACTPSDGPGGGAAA
HTR5A ag: HTR5A agonists in luminescence cell assay, primary screen, counter-screen for OPRM1-OPRD1 heterodimer agonist project, full-deck HTS; hit rate 0.61% among 340,000; 5-hydroxytryptamine receptor 5A (Homo sapiens), P47898; cell-based; activation, % at 9.3 µM; AID 504692, 2011; in the data active = activation mostly above about 9.5%, no sharp cut-off; inactive = mostly below about 7.6%;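 note: 0% = cells with vehicle only and 100% = reference agonist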
Arr AP2 block: inhibitors of beta-arrestin/AP2 binding, primary screen, biochemical, GPCR trafficking, flow cytometry; beta-arrestin 1 C-terminal peptide binding to AP2 beta2-adaptin appendage (human); inhibition, % at 10 µM; FITC-arrestin peptide / GST-AP2 beads; AP2 beta2 appendage carries R879A mutation; AID 504490, 2011; hit rate 0.31% among 340,000;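 active = inhibition above a set limit, near 3 SD of compounds lacking own fluorescence, cut at about 54% in these data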;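 note: plate controls were DMSO wells for no effect and 5 µM unlabelled arrestin peptide for full effect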
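system = GST-tagged AP2 beta2-adaptin appendage (R879A) on 4 µm glutathione beads | reagent = FITC-labelled arrestin peptide probe, 50 nM final | schedule = compound with beads 12 min RT, then probe 1 h RT | signal = HyperCyt-sampled flow cytometry, FL1 channel, ex 488/em 535 nm | read-out = percent response from loss of bead-bound FITC fluorescence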
OPRM1-OPRD1 inv: inverse agonists of MOR-DOR heterodimerization, primary screen, cell-based, luminescence. cell-based MOR-DOR heterodimer luminescence, inverse agonism. hit rate 0.21% among 340,000. Mu-type opioid receptor (Homo sapiens) + Delta-type opioid receptor (Homo sapiens), …. AID 504357, 2011. inhibition, % at 9.3 µM; in the data active = inhibition above about 22%, passing the limit was not always enough;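 note: 0% = cells with DMSO and 100% = wells without cells with DMSO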
DAGLB inh: DAGLB lipase inhibitors, primary screen, biochemical, fluorescence, HTS; hit rate 0.059% among 340,000; Diacylglycerol lipase-beta (Homo sapiens), Q8NCG7; AID 504411, 2011; inhibition, % at 5.17 µM; HEK293T DAGLB membrane lysate, EnzChek fluorogenic substrate; in the data active = inhibition above about 34%;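 note: 0% = enzyme with vehicle and 100% = wells lacking enzyme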
OPRM1-D1 ag cf: agonists of MOR-DOR heterodimerization, confirmation, cell-based, luminescence; activation, % at 9.3 µM; hit rate 45% among 830; shares compounds with MOR-DOR ag; cells, luminescence complementation;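 note: 0% = vehicle-treated cells and 100% = reference agonist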
HTR5A ag ctr2: HTR5A agonists in cells, counter-screen for OPRM1-OPRD1 heterodimer agonist project, cell-based, luminescence; activation, % at 9.3 µM; hit rate 8% among 830; shares compounds with MOR-DOR ag; HTR5A agonist counterscreen; in the data active = activation above about 17%;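 note: 0% = vehicle-treated cells and 100% = reference agonist response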
The depositor's hits bear a star; i = inactive; · = no result given. Sampled rows, rich in hits. Any-hit rate of the full collection: about 1.4%. Cut-off read from the data, not from the text of the source, unless noted: active = activation above about 18%; inactive = the rest.

SMILES | HTR5A inv ctr | MOR-DOR ag | HTR5A ag | Arr AP2 block | OPRM1-OPRD1 inv | DAGLB inh | OPRM1-D1 ag cf | HTR5A ag ctr2
Cc1cc(C)c(-c2cc(C(=O)Nc3cc(C)ccc3C)[nH]n2)c(O)c1 | -15 | 20* | 4 | -2 | -95 | -2 | 10 | 0
C[C@H](CO)N1C[C@H](C)[C@@H](CN(C)S(=O)(=O)c2cn(C)cn2)Oc2ncc(Br)cc2C1=O | · | · | · | · | · | -4 | · | ·
O=[n+]1cc(-c2ccc(F)cc2)n([O-])c2c1CCC2 | 2 | -2 | 1 | 10 | 12 | 0 | · | ·
O=C(c1cccs1)N(Cc1ccco1)C1CCS(=O)(=O)C1 (stereo unspecified) | 27 | -2 | 0 | 5 | 13 | -1 | · | ·
COc1ccc(C(C)NCCC(c2ccc(OC(C)C)cc2)c2ccccc2OC)cc1 (stereo unspecified) | -5 | 23* | 1 | 10 | -135 | -6 | 37* | 7
CCOC(=O)C1=C(Cc2ccc(F)cc2)C(=O)c2ccccc2C1=O | 0 | 18* | 5 | 31 | -100 | 3 | 2 | 27*
COC(=O)c1ccccc1NC(=O)c1ccc(Cn2cc(Cl)cn2)o1 | -12 | 19* | -1 | -4 | -113 | -2 | 11 | 5
O=c1cc(CO)occ1OCc1cccc(F)c1 | -11 | -3 | 5 | -3 | 16 | -3 | · | ·
Cc1ccc2nc(-c3ccc(NC(=O)Cc4cccs4)cc3)[nH]c2c1 | 18 | 23* | -8 | 21 | -135 | 0 | 18 | 6
C[C@H]1CN([C@@H](C)CO)C(=O)CCCn2cc(nn2)CO[C@@H]1CN(C)C(=O)Nc1ccc2c(c1)OCO2 | · | · | · | · | · | 3 | · | ·
COC(=O)C1=C(C)N(CCCC(=O)O)C(=O)NC1c1ccccc1OS(=O)(=O)c1ccccc1[N+](=O)[O-] (stereo unspecified) | 6 | 51* | -2 | 26 | -296 | 2 | 47* | 5
C[C@@H](CO)NC(=O)c1nc[nH]c1C(=O)N[C@H](C)c1ccccc1 | · | · | · | · | · | -2 | · | ·
Cn1c2ccccc2c2nnc(NN)nc21 | 12 | 1 | -5 | -19 | -5 | 1 | · | ·
CC(NC(=O)C(C)N1CCN(Cc2ccccc2)CC1)c1ccccc1 (stereo unspecified) | -4 | 1 | 8 | -3 | -6 | 1 | · | ·
COc1ccc(C(CNc2ncnc3sc(C)c(C)c23)N(C)C)cc1 (stereo unspecified) | -1 | 102* | 0 | -3 | i | 0 | 68* | -3
FC(F)(F)c1ccc(C2[C@H]3CN(Cc4cccnc4)[C@H](c4ccccc4)C34CC2(c2cccnc2)C4)cc1 (stereo partly specified) | -5 | 49* | -1 | -2 | -273 | -1 | 68* | -4
COc1ccc(C(CNc2ncnc3sccc23)N(C)C)cc1OC (stereo unspecified) | 0 | 20* | 0 | 3 | -154 | 3 | 0 | 25*
COc1cc2c(cc1OC)C(=O)C(Br)CC2 (stereo unspecified) | · | · | · | · | · | -10 | · | ·
Cc1ccc(C)c(N2CCN(C(=S)Nc3ccc4nc(N5CCN(C)CC5)cc(C)c4c3)CC2)c1 | -27 | 18* | 9 | -21 | -91 | 1 | 22* | 4
Cc1cccc2cc(C(c3nnnn3Cc3ccccc3)N3CCN(C)CC3)c(=O)[nH]c12 (stereo unspecified) | 0 | 35* | 0 | 26 | -185 | -2 | 38* | 2
COC(=O)C(Sc1ccc(Cl)cc1)C1SC(=S)N(Cc2ccccc2)C1=O (stereo unspecified) | · | · | · | · | · | 0 | · | ·
COc1ccc(NC(=O)c2sc3nc(C)cc(C)c3c2N)cc1 | -14 | -2 | 4 | 8 | 7 | 1 | · | ·
CCOC(=O)c1ccc(NC(=O)c2ncn3c2C(=O)N[C@H](C)C3)cc1 | · | · | · | · | · | -3 | · | ·
Cc1cccc(CN(C)C[C@H]2OCc3cnnn3CCCC(=O)N([C@@H](C)CO)C[C@@H]2C)c1 | · | · | · | · | · | 0 | · | ·
Cc1cc(=O)c(C(=O)O)nn1-c1cccc(C(F)(F)F)c1 | 13 | -3 | -2 | 2 | 14 | 1 | · | ·
SMILES | HTR5A inv ctr | MOR-DOR ag | HTR5A ag | Arr AP2 block | OPRM1-OPRD1 inv | DAGLB inh | OPRM1-D1 ag cf | HTR5A ag ctr2
COc1ccc(CC(=O)NCC(c2ccc(OC)cc2)N(C)C)cc1 (stereo unspecified) | 3 | 31* | -1 | -23 | -160 | 0 | 3 | 1
COc1ccccc1CNS(=O)(=O)c1c(C)cc(C)cc1C | · | · | · | · | · | -6 | · | ·
COc1ccccc1NC(=O)c1sc2nc(C)cc(C)c2c1N | -9 | 24* | 4 | -3 | -121 | -1 | 108* | 1
CC(=O)Nc1ccc2c(c1)Cc1cc(N3C(=O)C=CC3=O)ccc1-2 | -11 | -4 | 3 | -2 | 20 | 0 | · | ·
CC(NCCC1(Cc2ccccc2Cl)CCOC(C)(C)C1)c1cccs1 (stereo unspecified) | -13 | 45* | -2 | 4 | -227 | -2 | 6 | 2
Cc1cc(S(=O)(=O)c2ccc(Cl)cc2)nc(S(=O)(=O)c2ccc(Cl)cc2)c1C#N | · | · | · | · | · | 9 | · | ·
Cc1ccc(NC(=O)CSc2nc3c([nH]c4ccccc43)c(=O)n2C)cc1 | -7 | 31* | 3 | -1 | -185 | -2 | -4 | 1
Cc1ccc2sc(N(CCCN(C)C)C(=O)c3ccc(S(=O)(=O)N(C)C4CCCCC4)cc3)nc2c1C | 5 | 31* | -2 | -5 | -163 | -3 | 49* | 22*
FC(F)(F)c1cnc(Nc2ccc(N3CCOCC3)cc2)c(Cl)c1 | -23 | 28* | 8 | 17 | -171 | 0 | 8 | 4
O=c1c2ccc(Cl)cc2[nH]c(=S)n1Cc1cccnc1 | 18 | 62* | -8 | -2 | -297 | -2 | 54* | 0
CC(=O)C(C(c1ccccc1)N1CCCc2ccccc21)N1CCOCC1 (stereo unspecified) | 3 | 0 | -1 | -15 | -1 | 0 | · | ·

Screening results from PubChem.
